Test results: the RNAGym collection of RNA variant scans (doi:10.1126/science.aae0568)
Variants at the floor of the assay were thinned out.

B1: tRNA (parent)
chain: GUUCCGUUGGCGUAAUGGUAACGCGUCUCCCUCCUAAGGAGAAGACUGCGGGUUCGAGUCCCGUACGGAACG

Variants of: B1
Experiment: yeast fitness relative to wild type (ratio to wild type); higher = fitter; tRNA-Arg(CCU), competitive growth, 37 C, YPD
Method in brief: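 Variants of the tRNA-Arg(CCU) gene were chemically synthesised with a 3% per-site mutation rate across 69 sites and placed at the native genomic locus in Saccharomyces cerevisiae. Six parallel replicates of the pooled strains were competed in YPD at 37°C for 24 hours, and gene amplicons from the start and end populations were read by 100-nucleotide paired-end sequencing. Darwinian fitness relative to wild type was derived from changes in genotype frequencies. Genotypes required ≥ 100 starting reads, and estimates < 0.5 were set to 0.5.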

Row | Variant | yeast fitness
1 | C27U U28A U32A C34U A36C C55A G68A | ≤ 0.5
2 | U28C A43C G44C | ≤ 0.5
3 | C27U C49U C60A C61A | ≤ 0.5
4 | C27U C62A C66U | ≤ 0.5
5 | C27U C31U A40U A45U C49G A65C | ≤ 0.5
6 | C27U C31A A57U | ≤ 0.5
7 | C27U G68U | 0.755
8 | C27U G68A | 0.822
9 | C27U G68C | 0.757
10 | U28A C31G U35A U47A U54A | ≤ 0.5
11 | U28A A40G A43U A65U C66U | ≤ 0.5
12 | C27U C46G A65G | 0.725
13 | U28A C30A G67U | 0.642
14 | U28A A40C C66U | 0.658
15 | U28A C60U | 0.64
16 | C27U C33U A37U G51A A70G | 0.552
17 | U28A A57G C60A | 0.569
18 | U28A C61G C62G | 0.533
19 | C27U G51C C55A C66U | 0.53
20 | C27U U32A A69U | 0.774
21 | C27U C29G C61U | 0.675
22 | U28A G44A G50A A57G G63A | ≤ 0.5
23 | U28A G51C C55G A57C U64A G67C | ≤ 0.5
24 | C27U C31G C55G | ≤ 0.5

Row | Variant | yeast fitness
25 | U28A C66U G68A | ≤ 0.5
26 | C27U C31U U53C A70U | ≤ 0.5
27 | U28C A37C A70C | ≤ 0.5
28 | C27U G51A U59A | 0.568
29 | U28A A36G A37G | ≤ 0.5
30 | C27U C61A | 0.62
31 | C27U C61G | 0.647
32 | C27U G41C | 0.898
33 | C27U C33A A40C | 0.574
34 | U28A C29G C31U U54C | ≤ 0.5
35 | C27U G41C U64C A70C | 0.675
36 | U28A C29G A57C G67A | ≤ 0.5
37 | C27U C62A | 0.764
38 | C27U C62U | 1.01
39 | C27U C30U C46U U54G A70G | 0.655
40 | U28C A36G | 0.989
41 | U28A C29G C33U C34G A42U U59C | ≤ 0.5
42 | C27U C30G A40C G44A G52A A70U | ≤ 0.5
43 | U28A C34U U47C C60U | ≤ 0.5
44 | C27U G51C U59C G63A | ≤ 0.5
45 | C27U G44C C62U | 0.733
46 | C27U G38A C66A | 0.645
47 | C27U C31A A69C | 0.598
48 | U28A A36G G52C | ≤ 0.5

Row | Variant | yeast fitness
49 | U28A A40U C49U C60A G63A | ≤ 0.5
50 | U28A A43C G48A A70C | 0.577
51 | U28A C33A G51C A57C | ≤ 0.5
52 | U28A C29G G51A G56A A69C | ≤ 0.5
53 | U28C A40G | 0.807
54 | C27U G51A | 0.836
55 | C27U G63A A65G | ≤ 0.5
56 | C27U C33G A43G | ≤ 0.5
57 | U28C C29G A43U C49U U54G C66A | ≤ 0.5
58 | C27U U47C C55U C62G A69U | ≤ 0.5
59 | U28A A65C | 0.675
60 | C27U C34G A57G C62A | ≤ 0.5
61 | C27U U28C | 0.903
62 | C27U U28A | 0.699
63 | C27U G44C | 1.03
64 | C27U C31U A40U A45U C49G G63A | 0.589
65 | C27U C66A | 0.701
66 | U28A A42G A57G | ≤ 0.5
67 | C27U G51C U59C C62A | ≤ 0.5
68 | U28C A42G A65G | 0.598
69 | C27U G50A G52A U59C C66U | 0.53
70 | C27U C66G G67C | ≤ 0.5
71 | C27U G51C C61G | ≤ 0.5
72 | C27U U28A A40U | 0.671

Row | Variant | yeast fitness
73 | C27U G44C U59G | ≤ 0.5
74 | C27U G48A C49U A70U | 0.752
75 | U28A C49U C55G | ≤ 0.5
76 | U28A G58C G68C | ≤ 0.5
77 | U28A G44C | 0.813
78 | C27U C46A G50A C62U | 0.888
79 | C27U C31U | 1.07
80 | C27U C31G | 0.713
81 | C27U U35C A36G C49G | ≤ 0.5
82 | U28A C33U C55G A70U | ≤ 0.5
83 | C27U C34U A45G U47C C60G | ≤ 0.5
84 | U28A G38C G41A C46A | ≤ 0.5
85 | C27U U54A | 0.543
86 | U28A A40C | 0.961
87 | C27U C30U A40U G48C G63A | 0.535
88 | U28A C55G C66U | ≤ 0.5
89 | U28A A45C C49A G50A | ≤ 0.5
90 | C27U G58C A69C | 1.05
91 | C27U G58C U64C | 0.73
92 | U28A A40U A69U | 0.769
93 | U28C A37C A40U A65U | ≤ 0.5
94 | U28A C33G A36U A40G U54C | 0.528
95 | U28A A37G G41C | ≤ 0.5
96 | C27U C29A G38C A57G A65C C66A | ≤ 0.5

Row | Variant | yeast fitness
97 | U28C A37C A40U G63A A70C | ≤ 0.5
98 | C27U C29G A57C C61A | ≤ 0.5
99 | U28A C34U G52A | ≤ 0.5
100 | C27U U59A C66U | ≤ 0.5
101 | U28A G67A | 0.628
102 | U28A C46A C60U C66U | ≤ 0.5
103 | C27U C33G C55G C61U | 0.539
104 | U28A G52A U54A | ≤ 0.5
105 | U28C A43C G44C C61A | 0.548
106 | U28C C29U A45C | 0.545
107 | U28A A40U C62A | 0.943
108 | C27U G39A C46U | 0.918
109 | C27U C34U U35C U47C U53G A69U | ≤ 0.5
110 | C27U G58C | 1.02
111 | C27U G58A | 0.899
112 | C27U C30U C34G A37C A57G C61A | ≤ 0.5
113 | U28C A40C C66G | 0.733
114 | U28A A57G | 0.688
115 | U28A C31G A42U C49G G67U | ≤ 0.5
116 | U28A G56A | 0.796
117 | C27U C46A A70G | 0.66
118 | C27U C33U A36U G63C | 0.541
119 | C27U C34A G44C C62A | 0.539
120 | C27U U35C A37C A40U A43U | ≤ 0.5

Row | Variant | yeast fitness
121 | U28A C34G C49G | ≤ 0.5
122 | C27U C31A G63A | ≤ 0.5
123 | C27U C29U C60U A69G | 0.565
124 | C27U C34G A45U C60A | ≤ 0.5
125 | U28C A42C U54G | ≤ 0.5
126 | U28A C31U A65U | 0.546
127 | U28C A42U | 0.816
128 | C27U C33U G51A | 0.612
129 | C27U C29A A36U A40C G52C | 0.583
130 | U28A A70U | 0.738
131 | C27U U28A U32A C34U A36C G48A C60U | ≤ 0.5
132 | U28C A43U G48C C60G | ≤ 0.5
133 | C27U C46U G48A | 0.888
134 | C27U C46U A65U A70C | 0.828
135 | U28A A45C A65C | ≤ 0.5
136 | U28A C31U U32A C55U | ≤ 0.5
137 | C27U G48A A70U | 0.775
138 | C27U U47G C55G G58C | 0.67
139 | C27U C30A | 0.773
140 | C27U C30U | 0.825
141 | C27U G51C C62G | ≤ 0.5
142 | U28A C31A C33U A37C G50A A65U | ≤ 0.5
143 | U28A A36U G48C | ≤ 0.5
144 | U28A U35C A37C | 0.647

Row | Variant | yeast fitness
145 | C27U C30G A40G G51C | ≤ 0.5
146 | U28A C31U C34U | ≤ 0.5
147 | C27U C33A | 0.618
148 | U28A G39C | 0.552
149 | U28A A45G C66U | 0.538
150 | C27U C31U G67C | 0.727
151 | U28A C30A | 0.759
152 | U28A C30G | 0.51
153 | C27U C33G A43G G48A G52A | ≤ 0.5
154 | U28A U32C A70G | 0.604
155 | U28A A36G C66G | ≤ 0.5
156 | U28A A36U G52A | 0.777
157 | C27U U32A C33A | 0.51
158 | C27U C31U G51C C66A | ≤ 0.5
159 | U28A U32C | 0.833
160 | C27U G38C A40U A45G G52A A65C | ≤ 0.5
161 | C27U C49A U64C G67A | ≤ 0.5
162 | C27U U59G G68C | 0.539
163 | U28A A36G A57U A69U | ≤ 0.5
164 | U28A G50C | 0.609
165 | C27U C30U U53A A65G A69C | ≤ 0.5
166 | U28A G58A | 0.913
167 | U28A G58C | 0.798
